T cruzi growth-1 – blocks T. cruzi growth in NIH3T3 culture; T. cruzi beta-gal in NIH3T3, GalScreen luminescence, 90 h; inhibition, % at 8.34 µM; hit rate 5.9% among 77,000; AID 624255;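 active = mean inhibition above about 93%, with at least 55% of replicates each passing it, limit read from the data, passing the limit was not always enough; inconclusive = only one of those two conditions holds; inactive = neither condition holds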
IDH1 R132H inh – inhibitors of human IDH1 R132H; hit rate 0.18% among 70,000; IDH1 R132H reductase, diaphorase/resazurin fluorescence, 60 min; O75874; inhibition, % at 10 µM; in the data active = inhibition above about 34%; inconclusive = no clear call, values can overlap the other calls; inactive = below about 11%;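 note: 0% = DMSO and 100% = no enzyme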
GASC1 inh – blocks human GASC-1 (KDM4C) demethylase activity. AID 720574. hit rate 0.15% among 96,000. Q9H3R0. GST-KDM4C 2-372, H3K9me3 peptide, LANCE TR-FRET. inhibition, % at 12.5 µM;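 active = mean replicate inhibition above about 25%, with at least 55% of replicates also reaching it, limit read from the data, passing the limit was not always enough; inconclusive = only one of those two conditions met; inactive = neither condition met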
Target sequence (Q9H3R0 2-372 limits assumed): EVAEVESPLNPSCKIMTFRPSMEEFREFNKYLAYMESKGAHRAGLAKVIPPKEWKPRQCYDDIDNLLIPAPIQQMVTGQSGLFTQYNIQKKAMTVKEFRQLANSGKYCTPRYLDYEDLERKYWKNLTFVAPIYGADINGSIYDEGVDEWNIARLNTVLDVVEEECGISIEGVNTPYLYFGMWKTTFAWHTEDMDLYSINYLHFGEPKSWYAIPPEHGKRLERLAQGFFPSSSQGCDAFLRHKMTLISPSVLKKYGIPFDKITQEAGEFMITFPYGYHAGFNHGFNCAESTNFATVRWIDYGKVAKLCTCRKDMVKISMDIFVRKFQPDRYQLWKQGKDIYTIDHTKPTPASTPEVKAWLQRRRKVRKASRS
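Assay system: GST-GASC-1 enzyme fragment 2-372 | Amount: 10 nM enzyme | Medium: HEPES buffer, pH 7.5, plus ascorbate | Reagent: H3K9me3 peptide substrate, Fe(II), 2-oxoglutarate | Doses: Single-point compound screen | Incubation: 30 min demethylation and 1 h detection at room temperature | Measured by: LANCE TR-FRET, excitation 340 nm, emissions 618 and 671 nm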
T cruzi growth-2 – blocks T. cruzi growth in NIH3T3 host cells; shares compounds with T cruzi growth-1; T. cruzi beta-gal in NIH3T3, GalScreen luminescence, 90 h; inhibition, % at 8.35 µM; hit rate 72% among 5,600;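 active = mean replicate inhibition above about 95% and at least 55% of replicates individually reaching it, limit read from the data; inconclusive = only one of the two criteria is met; inactive = neither criterion is met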
T cruzi growth-3 – blocks T. cruzi growth in NIH3T3 host cells; hit rate 21% among 5,600; T. cruzi beta-gal in NIH3T3, GalScreen luminescence, 90 h; shares compounds with T cruzi growth-1; inhibition, % at 2.09 µM;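 active = mean inhibition above about 95%, with at least 55% of replicates also reaching it, limit read from the data; inconclusive = meets just one of the two conditions; inactive = meets neither condition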;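 note: plate controls were neutral control median for no effect and positive control median for full effect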
NIH3T3 tox – cytotoxicity in mouse NIH/3T3 fibroblasts; shares compounds with T cruzi growth-1; NIH/3T3 viability, CellTiter-Glo ATP luminescence, 90 h; cytotoxicity (signal decrease), % at 8.35 µM; hit rate 14% among 5,600; AID 651742;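 active = mean signal decrease across replicates above about 35% based on untreated-well scatter, with enough replicates individually passing, limit read from the data; inconclusive = no rule stated though some were filed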;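 note: 0% = median of neutral control wells and 100% = median of positive control wells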
3T3 cytotox 2 – cytotoxicity in mouse NIH/3T3 fibroblasts; shares compounds with T cruzi growth-1; NIH/3T3 viability, CellTiter-Glo ATP luminescence, 90 h; inhibition, % at 24.9 µM; hit rate 56% among 5,600; AID 651744;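 active = mean loss of cell viability signal at or above a set limit, and enough replicates individually reaching it; inconclusive = meets only the mean limit or only the replicate share; inactive = meets neither condition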;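 note: 0% = median of neutral control wells and 100% = median of positive control wells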
Numbers without * were called inactive; ? = inconclusive; / = no result shown; ! = not confirmed by another sample. Shown is part of a subset that was picked to be rich in hits.

SMILES	T cruzi growth-1	IDH1 R132H inh	GASC1 inh	T cruzi growth-2	T cruzi growth-3	NIH3T3 tox	3T3 cytotox 2
O=C(c1cccc(F)c1)N1CC[C@@H]2[C@H](CO)Nc3ccc(-c4ccccc4F)cc3[C@@H]21	30.8	/	-3.1	/	/	/	/
CCCNC(=O)N1[C@@H](CO)[C@@H]2c3ccccc3N(C(=O)Nc3cccc(Cl)c3)C[C@@H]21	57.5	/	0.9	/	/	/	/
C[C@H](CO)N1C[C@H](C)[C@H](CN(C)C(=O)c2ccccc2)OCCCC[C@H](C)Oc2ccc(NC(=O)CCCCCC(=O)Nc3ccccc3N)cc2C1=O	100.5*	/	0.6	108.0*	?	-7.3	-39.2
Cc1noc(C)c1S(=O)(=O)N(C)C[C@H]1OCCCC[C@H](C)Oc2ccc(NC(=O)Nc3cccc4ccccc34)cc2C(=O)N([C@@H](C)CO)C[C@@H]1C	99.9*	2.6	-2.9	108.7*	?	6.9	53.6*
CCC(=O)N(CC1CCC1)C[C@H]1[C@H](c2ccccc2)[C@@H](CO)N1C(C)=O	72.8	/	-0.5	/	/	/	/
CN(C)C(=O)c1ccc(-c2ccc([C@@H]3[C@H](CO)N4CCCCN(Cc5cccnc5)C[C@@H]34)cc2)cc1	83.3	/	-0.9	/	/	/	/
Cc1noc(C)c1S(=O)(=O)Nc1ccc2c(c1)C(=O)N([C@H](C)CO)C[C@@H](C)[C@H](CN(C)C(=O)Nc1ccc3c(c1)OCO3)OCCCC[C@@H](C)O2	35.8	0.2	-0.4	/	/	/	/
C[C@H](CO)N1C[C@H](C)[C@H](CN(C)C(=O)Nc2ccc(F)cc2)Oc2cc(-c3ccc(F)cc3)ccc2S1(=O)=O	118.9*	3.8	-3.8	104.5*	74.5	10.8	56.0*
CN(C)CC(=O)N1[C@H](C#N)[C@H](c2ccc(C#CC3CCCCC3)cc2)[C@H]1CO	92.8	/	/	/	/	/	/
C[C@H](CO)N1C[C@H](C)[C@@H](CN(C)Cc2cccnc2)Oc2cc(-c3cccnc3)ccc2S1(=O)=O	101.2*!	/	0.9	67.2	44.5	19.7	64.4*
C[C@H](CO)N1C[C@H](C)[C@H](CN(C)S(=O)(=O)c2cccs2)Oc2c(NC(=O)Nc3ccc(F)cc3)cccc2C1=O	4.0	-3.1	-0.7	/	/	/	/
Cc1ccc(S(=O)(=O)Nc2ccc3c(c2)C(=O)N([C@H](C)CO)C[C@@H](C)[C@H](CN(C)S(=O)(=O)c2cccs2)OCCCC[C@H](C)O3)cc1	/	/	-3.7	/	/	/	/
OC[C@H]1[C@@H](c2ccc(-c3ccccc3F)cc2)[C@H]2CN(Cc3cccnc3)CCCCN21	54.4	/	0.4	/	/	/	/
CCC(=O)Nc1ccc2c(c1)C(=O)N(C)C[C@H](OC)[C@@H](C)CN(CCc1ccccc1)[C@H](C)CO2	-15.6	-0.4	-0.3	/	/	/	/
C[C@@H]1CCCCO[C@H](CN(C)C(=O)C2CCCCC2)[C@@H](C)CN([C@@H](C)CO)C(=O)c2cc(NC(=O)Nc3cccc4ccccc34)ccc2O1	?	-1.3	-1.0	102.5*	102.0*	-18.9	-2.6
N#C[C@H]1[C@@H](c2ccc(C#Cc3ccc(F)cc3)cc2)[C@H](CO)N1C(=O)C1CCC1	93.0	/	-0.1	/	/	/	/
CN(C)C(=O)c1ccc(-c2ccc([C@@H]3[C@@H](CO)N4CCCCN(C(=O)C5CCC5)C[C@H]34)cc2)cc1	49.2	/	/	/	/	/	/
CC(C)NC(=O)N(C)C[C@@H]1Oc2cc(-c3ccncc3)ccc2S(=O)(=O)N([C@@H](C)CO)C[C@@H]1C	102.7*	0.1	-1.3	83.9	52.6	6.2	22.7
COc1ccccc1S(=O)(=O)N(C)C[C@H]1Oc2cc(C#CCC(C)C)ccc2S(=O)(=O)N([C@H](C)CO)C[C@@H]1C	79.1	-0.5	-0.6	/	/	/	/
Cc1ccc2oc3c(c(=O)c2c1)C(c1ccc(OCC(N)=O)cc1)N(c1nc(C)c(C)s1)C3=O (configuration not stated)	/	0.1	/	/	/	/	/
C/C=C/c1ccc2c(c1)O[C@H](CN(C)C(=O)c1ccc3c(c1)OCO3)[C@@H](C)CN([C@@H](C)CO)S2(=O)=O	49.7	0.3	-2.5	/	/	/	/
COc1cccc(-c2ccc3c(c2)[C@@H]2[C@@H](CCN2C(=O)Cc2ccccc2)[C@@H](CO)N3)c1	16.7	/	-1.9	/	/	/	/
COc1ccccc1NC(=O)N1CCCCN2[C@H](C1)[C@@H](c1ccc(-c3cccc(C#N)c3)cc1)[C@@H]2CO	42.8	/	-0.2	/	/	/	/
C[C@@H]1CN([C@H](C)CO)S(=O)(=O)c2ccc(Br)cc2O[C@H]1CN(C)C(=O)C1CCCCC1	100.3*!	/	1.2	33.9	-0.4	10.2	48.1*
COc1ccc(NC(=O)Nc2ccc3c(c2)C(=O)N([C@H](C)CO)C[C@H](C)[C@@H](CN(C)S(=O)(=O)c2cccs2)OCCCC[C@H](C)O3)cc1	76.3	-0.9	0.1	/	/	/	/
